Consider nine compounds from PMC3797290 (Experimental and Therapeutic Medicine, 2013).

Assay [1] has as its system P. aeruginosa 8–97. Nature of the assay: Interaction study, checkerboard titration. Format: cell-based, Pseudomonas aeruginosa. The following applies: antibiotic in combination with RNL (ranalexin).
The test system of assay [2] is E. coli 31–97. The experiment in a line: Interaction study, checkerboard titration. Format: cell-based, Escherichia coli.
Assay [3] has as its system E. coli 7–98. Nature of the assay: Interaction study, checkerboard titration. Format: cell-based, Escherichia coli.
The test system of assay [4] is MS S. aureus 56–96. Nature of the assay: Interaction study, checkerboard titration. In kind it is cell-based, Staphylococcus aureus. The following applies: antibiotic in combination with RNL (ranalexin).
Assay [5] concerns MS S. aureus 14–99. Nature of the assay: Interaction study, checkerboard titration. In kind it is cell-based, Staphylococcus aureus. To be noted: antibiotic in combination with RNL (ranalexin). A digest of the protocol: (§1)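 Checkerboard titration of peptide plus clinical antibiotic against representative clinical MS S. aureus isolates in polypropylene microtiter plates. […] Mueller-Hinton broth, inoculum 5×10^5 cfu/ml, 18 h at 35°C in air. MIC is the lowest concentration inhibiting visible growth. FIC index = A/MICA + B/MICB; synergy ≤0.5.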

For assay [6], the system named is MS S. aureus 15–99. The experiment in a line: Interaction study, checkerboard titration. Format: cell-based, Staphylococcus aureus. To be noted: antibiotic in combination with RNL (ranalexin). A digest of the protocol:
as §1

For assay [7], the system named is MS S. aureus 21–99. The experiment in a line: Interaction study, checkerboard titration. In kind it is cell-based, Staphylococcus aureus. The following applies: antibiotic in combination with RNL (ranalexin).
Assay [8] has as its system E. coli ATCC 25922. Nature of the assay: Interaction study, checkerboard titration. To be noted: antibiotic in combination with RNL (ranalexin). Format: cell-based, Escherichia coli.
The subject of assay [9] is P. aeruginosa. The following applies: at 2 mg/l, in vitro, cited from earlier work; for effect on P. aeruginosa at 48 h: incubation continued for 48 h.
Setting [10] is: antibiotic in combination with MG II (magainin II).
The mark [11] stands for this setting: antibiotic in combination with RNL (ranalexin).

Turning to `CC(C)(O/N=C(\C(=O)N[C@@H]1C(=O)N2C(C(=O)[O-])=C(C[n+]3ccccc3)CS[C@H]12)c1csc(N)n1)C(=O)O` [CAZ, ceftazidime], the values for the FIC index in assay [1], in assay [2] (setting [10]) and in assay [3] (setting [10]) were 1.500, 0.187 and 0.312, respectively.

In the case of `CC[C@H]1OC(=O)[C@H](C)[C@@H](O[C@H]2C[C@@](C)(OC)[C@@H](O)[C@H](C)O2)[C@H](C)[C@@H](O[C@@H]2O[C@H](C)C[C@H](N(C)C)[C@H]2O)[C@](C)(OC)C[C@@H](C)C(=O)[C@H](C)[C@@H](O)[C@]1(C)O` [CLR, clarithromycin], the FIC index in [4] was determined as 0.312; in [5] it was 0.250; in [6], 0.187; in [7], 0.250; in assay [1], 0.375; in [8] it was 0.375. The FIC index in [2] (setting [10]) came out at 1.500; in [2] (setting [11]), 0.312; in [3] (setting [10]) it was 1.500; in assay [3] (setting [11]), 0.312. For the same compound, the “effect on P. aeruginosa cell growth at 24 h” value in assay [9] was “no effect on cell growth”. In assay [9], the “effect on P. aeruginosa at 48 h” value is “bactericidal”.

For `CO/N=C(\C(=O)N[C@@H]1C(=O)N2C(C(=O)O)=C(CSc3nc(=O)c(=O)[nH]n3C)CS[C@H]12)c1csc(N)n1` [CRO, ceftriaxone], the FIC index was 1.500 in assay [4]; 1.000 in assay [5]; 1.250 in assay [6]; 1.500 in assay [7]; 0.750 in assay [1]; 1.000 in assay [8]. Moreover, the FIC index in assay [2] (setting [10]) was 0.312; in assay [2] (setting [11]), 1.250; in [3] (setting [10]), 0.250; in [3] (setting [11]), 1.250.

As to `C[C@H]1c2cccc(O)c2C(=O)C2=C(O)[C@]3(O)C(=O)C(C(N)=O)=C(O)[C@@H](N(C)C)[C@@H]3[C@@H](O)[C@@H]21` [D, doxycycline], the FIC index in assay [4] is 0.312; in assay [5], 0.312; in assay [6], 0.250; in assay [7], 0.187; in assay [1] it was 0.312; in [8], 0.312. Also, the FIC index is 1.250 in [2] (setting [10]), 0.375 in [2] (setting [11]), 2.000 in [3] (setting [10]) and 0.312 in assay [3] (setting [11]).

With `C[C@@H](O)[C@H]1C(=O)N2C(C(=O)O)=C(S[C@@H]3CN[C@H](C(=O)N(C)C)C3)[C@H](C)[C@H]12` [MEM, meropenem], the FIC index worked out at 1.250 in [4]; 1.250 in assay [5]; 1.500 in assay [6]; 1.500 in assay [7]; 1.000 in [1]; 0.750 in assay [8]. Further, the FIC index in [2] (setting [10]) is 0.375; in [2] (setting [11]) it was 1.000; in assay [3] (setting [10]) it was 0.375; in [3] (setting [11]), 1.500.

In the case of `CCN1CCN(C(=O)N[C@@H](C(=O)N[C@@H]2C(=O)N3[C@@H]2SC(C)(C)[C@@H]3C(=O)O)c2ccccc2)C(=O)C1=O` [PIP, piperacillin], the FIC index was determined as 1.000 in [1]; 0.750 in [8]; 0.312 in [2] (setting [10]); 1.250 in assay [2] (setting [11]); 0.250 in assay [3] (setting [10]); 1.000 in assay [3] (setting [11]).

Turning to `CC[C@H]1OC(=O)[C@H](C)[C@@H](O[C@H]2C[C@@](C)(OC)[C@@H](O)[C@H](C)O2)[C@H](C)[C@@H](O[C@@H]2O[C@H](C)C[C@H](N(C)C)[C@H]2O)[C@](C)(O)C[C@@H](C)C(=O)[C@H](C)[C@@H](O)[C@]1(C)O` [erythromycin], in assay [9], the “effect on P. aeruginosa cell growth at 24 h” value is given as “no effect on cell growth” and the “effect on P. aeruginosa at 48 h” value is recorded as “bactericidal”.

amoxicillin-clavulanate [AMC]: the FIC index in [5] is 1.000; in [6], 1.500; in assay [1], 1.000; in assay [8], 1.500; in assay [2] (setting [10]) it was 0.312; in assay [3] (setting [10]) it was 0.187. Further, the FIC index in assay [3] (setting [11]) came to 1.000.

Regarding polymyxin E [POL-E], the FIC index in [1] came out at 0.250; in assay [8], 0.187; in assay [2] (setting [10]) it was 1.500; in assay [2] (setting [11]), 0.250; in [3] (setting [11]), 0.312.
